# Measurements taken from ChEMBL document CHEMBL5696442, “Discovery of type II inhibitors of TGFβ-activated kinase 1 (TAK1) and mitogen-activated protein kinase kinase kinase kinase 2 (MAP4K2)” (J Med Chem, 2015).
# Columns and labels:
# [1] = target: Serine/threonine-protein kinase ATR (Homo sapiens) (UniProt Q13535); assay: Inhibition of ATR in human Huh-7 cells at 1 uM by KiNativ Profiling analysis relative to control; format: cell-based
# [2] = target: Rho-associated protein kinase 1 (Homo sapiens) (UniProt Q13464); assay: Inhibition of ROCK1 Lys2 labeling site in human Huh-7 cell lysate at 1 uM by KiNativ Profiling analysis relative to control; format: subcellular
# [3] = target: Tyrosine-protein kinase CSK (Homo sapiens, UniProt P41240); assay: Inhibition of CSK ACT labeling site harbouring VSDFGLTKEASSTQDTGKLPVKWTAPEALR in human A-375 cells at 5 uM by KiNativ Profiling analysis relative to control; format: cell-based
# [4] = target: Interferon-induced, double-stranded RNA-activated protein kinase (Homo sapiens) (UniProt P19525); assay: Inhibition of PKR ACT labeling site in human Huh-7 cells at 10 uM by KiNativ Profiling analysis relative to control; format: cell-based
# MEF = assay: Inhibition of IL-1alpha induced p105 phosphorylation level in mouse MEF cells preincubated for 1 hr followed by IL-1 alpha stimulation and measured after 30 mins by Western blot analysis; format: functional, cell-based; settings: dose 0.01-10 µM
# [5] = target: T1, Serine/threonine-protein kinase 3 (Homo sapiens) (UniProt Q13188); assay: Inhibition of MST2 K1 labeling site in human Huh-7 cells at 1 uM by KiNativ Profiling analysis relative to control; format: cell-based
# T1 sequence (whole entry): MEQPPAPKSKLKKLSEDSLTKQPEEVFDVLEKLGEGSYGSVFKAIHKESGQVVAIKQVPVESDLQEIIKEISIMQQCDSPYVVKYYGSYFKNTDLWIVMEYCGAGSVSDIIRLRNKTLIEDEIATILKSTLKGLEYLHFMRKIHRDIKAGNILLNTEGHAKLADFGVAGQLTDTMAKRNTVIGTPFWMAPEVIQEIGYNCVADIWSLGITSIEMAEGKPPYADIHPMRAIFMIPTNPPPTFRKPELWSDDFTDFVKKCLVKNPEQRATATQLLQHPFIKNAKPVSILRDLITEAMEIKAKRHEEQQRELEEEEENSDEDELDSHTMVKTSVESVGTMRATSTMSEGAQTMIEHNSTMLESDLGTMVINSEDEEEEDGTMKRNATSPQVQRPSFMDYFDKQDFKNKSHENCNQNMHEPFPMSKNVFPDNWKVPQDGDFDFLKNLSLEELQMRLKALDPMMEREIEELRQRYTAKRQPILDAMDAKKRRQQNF
# [6] = target: T2, Serine/threonine-protein kinase LATS2 (Homo sapiens) (UniProt Q9NRM7); assay: Inhibition of LATS2 (unknown origin) at 10 uM by Ambit Kinomescan binding assay relative to control
# T2 sequence (whole entry): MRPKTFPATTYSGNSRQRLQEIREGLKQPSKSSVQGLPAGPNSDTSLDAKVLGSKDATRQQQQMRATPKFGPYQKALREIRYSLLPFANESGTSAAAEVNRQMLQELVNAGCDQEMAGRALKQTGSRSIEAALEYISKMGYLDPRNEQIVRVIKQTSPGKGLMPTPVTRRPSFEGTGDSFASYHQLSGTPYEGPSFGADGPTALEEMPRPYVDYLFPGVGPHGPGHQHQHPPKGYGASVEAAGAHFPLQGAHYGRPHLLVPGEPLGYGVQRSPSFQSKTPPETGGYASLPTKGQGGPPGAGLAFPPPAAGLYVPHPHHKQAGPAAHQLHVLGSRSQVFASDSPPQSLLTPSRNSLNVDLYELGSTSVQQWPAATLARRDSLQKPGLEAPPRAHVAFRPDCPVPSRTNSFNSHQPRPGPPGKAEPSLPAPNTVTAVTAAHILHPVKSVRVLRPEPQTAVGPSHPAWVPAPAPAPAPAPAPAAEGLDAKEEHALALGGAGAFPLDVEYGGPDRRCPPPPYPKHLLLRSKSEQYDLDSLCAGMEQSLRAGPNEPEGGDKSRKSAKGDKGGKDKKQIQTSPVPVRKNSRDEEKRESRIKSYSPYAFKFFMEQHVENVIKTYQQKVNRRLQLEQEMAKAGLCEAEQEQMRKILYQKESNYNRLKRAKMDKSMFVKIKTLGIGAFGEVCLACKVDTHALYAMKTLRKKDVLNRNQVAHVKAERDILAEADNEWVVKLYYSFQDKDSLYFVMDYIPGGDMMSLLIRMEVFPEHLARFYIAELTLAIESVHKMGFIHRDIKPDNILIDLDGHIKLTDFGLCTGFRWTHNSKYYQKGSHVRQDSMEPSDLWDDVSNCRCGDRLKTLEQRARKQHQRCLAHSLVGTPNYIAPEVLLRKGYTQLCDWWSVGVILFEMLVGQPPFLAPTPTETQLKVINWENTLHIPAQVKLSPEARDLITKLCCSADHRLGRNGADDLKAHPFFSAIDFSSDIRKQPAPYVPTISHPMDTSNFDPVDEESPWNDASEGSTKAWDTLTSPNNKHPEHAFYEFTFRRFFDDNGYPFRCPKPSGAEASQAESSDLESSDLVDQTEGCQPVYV
# [7] = target: Misshapen-like kinase 1 (Homo sapiens) (UniProt Q8N4C8); assay: Inhibition of ZC3/MINK K2 labeling site in human Huh-7 cells at 10 uM by KiNativ Profiling analysis relative to control; format: cell-based
# [8] = target: Serine/threonine-protein kinase Nek6 (Homo sapiens) (UniProt Q9HC98); assay: Inhibition of NEK6 ACT labeling site in human Huh-7 cells at 10 uM by KiNativ Profiling analysis relative to control; format: cell-based
# [9] = target: 5'-AMP-activated protein kinase catalytic subunit alpha-2 (Homo sapiens) (UniProt P54646); assay: Inhibition of AMPKa2 Lys1 labeling site in human A-375 cells at 0.5 uM by KiNativ Profiling analysis relative to control; format: cell-based
# Outline: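 Live A375 melanoma cells were treated with compound at 5 or 0.5 μM, then lysed. The lysates were labeled with a lysine-reactive ATP or ADP-biotin probe. Kinase protection from probe labeling was measured by KiNativ.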
# [10] = target: Myosin light chain kinase (Homo sapiens) (UniProt Q32MK0); assay: Inhibition of MLCK (unknown origin) at 1 uM by Ambit Kinomescan binding assay relative to control; values are per cent of control
# Myosin light chain kinase (Homo sapiens), sequence (Q32MK0 whole entry): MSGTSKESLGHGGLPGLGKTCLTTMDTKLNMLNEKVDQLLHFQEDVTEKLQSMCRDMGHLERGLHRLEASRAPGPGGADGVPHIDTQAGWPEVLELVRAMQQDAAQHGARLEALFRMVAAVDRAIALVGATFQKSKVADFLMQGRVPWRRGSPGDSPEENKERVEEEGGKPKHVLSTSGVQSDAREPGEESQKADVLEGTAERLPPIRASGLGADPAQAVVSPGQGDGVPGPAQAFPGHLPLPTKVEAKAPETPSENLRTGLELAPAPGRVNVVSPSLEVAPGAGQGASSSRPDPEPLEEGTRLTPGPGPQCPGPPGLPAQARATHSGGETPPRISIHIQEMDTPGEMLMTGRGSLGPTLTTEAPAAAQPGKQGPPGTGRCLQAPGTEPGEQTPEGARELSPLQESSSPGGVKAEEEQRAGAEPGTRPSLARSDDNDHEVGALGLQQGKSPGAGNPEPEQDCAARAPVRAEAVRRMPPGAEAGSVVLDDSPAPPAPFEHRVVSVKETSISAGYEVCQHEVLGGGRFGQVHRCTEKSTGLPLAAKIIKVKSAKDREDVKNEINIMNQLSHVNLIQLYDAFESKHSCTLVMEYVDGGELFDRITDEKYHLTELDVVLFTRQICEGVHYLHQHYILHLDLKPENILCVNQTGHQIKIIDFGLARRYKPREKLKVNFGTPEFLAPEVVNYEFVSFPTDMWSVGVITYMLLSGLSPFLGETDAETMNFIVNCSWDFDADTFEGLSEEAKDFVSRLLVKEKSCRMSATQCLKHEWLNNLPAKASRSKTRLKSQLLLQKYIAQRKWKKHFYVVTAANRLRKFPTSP
# Serine/threonine-protein kinase Nek6 (Homo sapiens), sequence (Q9HC98 whole entry): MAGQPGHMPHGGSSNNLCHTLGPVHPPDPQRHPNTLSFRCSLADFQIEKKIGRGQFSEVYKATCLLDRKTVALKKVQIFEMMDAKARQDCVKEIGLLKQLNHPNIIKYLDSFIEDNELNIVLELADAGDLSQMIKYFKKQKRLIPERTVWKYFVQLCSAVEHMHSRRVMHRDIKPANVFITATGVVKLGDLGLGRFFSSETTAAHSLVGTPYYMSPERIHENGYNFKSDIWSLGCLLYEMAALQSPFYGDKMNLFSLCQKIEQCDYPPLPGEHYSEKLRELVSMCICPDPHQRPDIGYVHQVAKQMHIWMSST
# Interferon-induced, double-stranded RNA-activated protein kinase (Homo sapiens), sequence (P19525 whole entry): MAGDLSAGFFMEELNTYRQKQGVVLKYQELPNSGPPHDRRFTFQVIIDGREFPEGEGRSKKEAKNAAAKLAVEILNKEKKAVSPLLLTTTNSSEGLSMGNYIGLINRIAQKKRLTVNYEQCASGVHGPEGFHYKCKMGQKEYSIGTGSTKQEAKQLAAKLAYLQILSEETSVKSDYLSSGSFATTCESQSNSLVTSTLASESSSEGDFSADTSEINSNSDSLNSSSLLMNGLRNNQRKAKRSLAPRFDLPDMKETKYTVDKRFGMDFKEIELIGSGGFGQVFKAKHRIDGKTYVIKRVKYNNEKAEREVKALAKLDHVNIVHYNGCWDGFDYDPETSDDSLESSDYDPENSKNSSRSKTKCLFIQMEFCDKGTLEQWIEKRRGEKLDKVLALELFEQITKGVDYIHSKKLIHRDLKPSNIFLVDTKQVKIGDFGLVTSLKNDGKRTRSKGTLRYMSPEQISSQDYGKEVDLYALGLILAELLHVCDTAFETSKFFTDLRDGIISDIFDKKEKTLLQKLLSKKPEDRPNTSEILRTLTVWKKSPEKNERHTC
# Misshapen-like kinase 1 (Homo sapiens), sequence (Q8N4C8 whole entry, looked up): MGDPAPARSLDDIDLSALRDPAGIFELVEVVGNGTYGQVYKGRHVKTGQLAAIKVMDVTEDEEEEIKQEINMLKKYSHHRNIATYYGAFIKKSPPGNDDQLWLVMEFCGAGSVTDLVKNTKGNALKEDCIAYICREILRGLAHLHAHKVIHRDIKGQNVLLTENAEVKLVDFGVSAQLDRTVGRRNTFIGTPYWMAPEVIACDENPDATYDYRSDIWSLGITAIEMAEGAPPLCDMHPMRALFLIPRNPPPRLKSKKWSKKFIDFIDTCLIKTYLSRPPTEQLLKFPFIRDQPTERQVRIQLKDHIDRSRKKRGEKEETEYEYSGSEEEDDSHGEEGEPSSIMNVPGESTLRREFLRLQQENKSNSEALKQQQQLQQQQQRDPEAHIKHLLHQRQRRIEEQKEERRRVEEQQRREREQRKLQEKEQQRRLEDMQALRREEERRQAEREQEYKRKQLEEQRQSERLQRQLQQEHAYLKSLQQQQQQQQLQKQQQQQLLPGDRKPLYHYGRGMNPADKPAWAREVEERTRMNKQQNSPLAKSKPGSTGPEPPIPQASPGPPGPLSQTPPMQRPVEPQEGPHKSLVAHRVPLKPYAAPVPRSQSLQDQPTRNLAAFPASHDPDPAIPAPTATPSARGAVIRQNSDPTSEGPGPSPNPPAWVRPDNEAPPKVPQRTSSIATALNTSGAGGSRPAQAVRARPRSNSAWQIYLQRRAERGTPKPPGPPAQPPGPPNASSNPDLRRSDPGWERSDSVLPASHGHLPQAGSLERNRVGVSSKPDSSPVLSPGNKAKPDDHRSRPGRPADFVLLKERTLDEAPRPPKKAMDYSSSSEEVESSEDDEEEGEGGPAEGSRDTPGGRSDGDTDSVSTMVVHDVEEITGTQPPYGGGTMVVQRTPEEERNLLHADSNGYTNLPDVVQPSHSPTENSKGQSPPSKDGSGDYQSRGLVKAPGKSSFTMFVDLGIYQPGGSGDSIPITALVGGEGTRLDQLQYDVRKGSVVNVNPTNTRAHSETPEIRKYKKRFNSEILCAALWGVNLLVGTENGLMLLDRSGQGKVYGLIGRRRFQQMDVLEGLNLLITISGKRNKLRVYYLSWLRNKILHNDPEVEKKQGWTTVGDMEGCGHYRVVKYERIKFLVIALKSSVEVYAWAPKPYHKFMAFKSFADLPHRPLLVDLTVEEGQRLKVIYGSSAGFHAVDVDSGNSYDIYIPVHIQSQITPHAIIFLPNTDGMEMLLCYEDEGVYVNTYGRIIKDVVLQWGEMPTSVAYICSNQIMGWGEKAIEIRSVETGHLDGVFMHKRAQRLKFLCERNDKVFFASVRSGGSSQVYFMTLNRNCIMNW
# 5'-AMP-activated protein kinase catalytic subunit alpha-2 (Homo sapiens), sequence (P54646 whole entry, looked up): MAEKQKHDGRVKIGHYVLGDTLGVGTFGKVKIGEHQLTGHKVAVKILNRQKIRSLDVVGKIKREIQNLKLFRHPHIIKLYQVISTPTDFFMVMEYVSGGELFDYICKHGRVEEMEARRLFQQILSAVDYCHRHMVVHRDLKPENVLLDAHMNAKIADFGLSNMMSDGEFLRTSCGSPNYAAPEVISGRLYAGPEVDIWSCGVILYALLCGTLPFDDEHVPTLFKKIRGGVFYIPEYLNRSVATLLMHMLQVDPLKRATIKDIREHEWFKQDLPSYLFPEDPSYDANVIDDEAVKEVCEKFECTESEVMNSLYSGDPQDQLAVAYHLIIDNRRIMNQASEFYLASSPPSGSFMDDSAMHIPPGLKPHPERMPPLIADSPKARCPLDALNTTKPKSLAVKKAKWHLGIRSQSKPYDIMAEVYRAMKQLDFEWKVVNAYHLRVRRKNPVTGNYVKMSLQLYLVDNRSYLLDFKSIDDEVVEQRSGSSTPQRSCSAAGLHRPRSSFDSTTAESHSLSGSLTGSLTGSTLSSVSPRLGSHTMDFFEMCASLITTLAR
# Tyrosine-protein kinase CSK, sequence (P41240 2-450 limits assumed): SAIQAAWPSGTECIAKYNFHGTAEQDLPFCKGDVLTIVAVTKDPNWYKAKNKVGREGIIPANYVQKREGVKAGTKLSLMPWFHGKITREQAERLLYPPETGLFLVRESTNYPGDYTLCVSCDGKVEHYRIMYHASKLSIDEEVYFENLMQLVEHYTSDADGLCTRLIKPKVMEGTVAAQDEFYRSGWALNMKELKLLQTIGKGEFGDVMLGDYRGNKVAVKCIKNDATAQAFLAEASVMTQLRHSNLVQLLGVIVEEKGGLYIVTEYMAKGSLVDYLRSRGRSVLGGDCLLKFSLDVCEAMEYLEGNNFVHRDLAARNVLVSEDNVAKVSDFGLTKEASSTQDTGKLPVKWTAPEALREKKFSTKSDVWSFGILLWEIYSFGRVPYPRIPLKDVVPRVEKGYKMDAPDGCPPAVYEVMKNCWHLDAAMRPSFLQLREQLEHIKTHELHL
smiles,measurement,setting,value
CNc1cc(Oc2cc(C(=O)Nc3cc(N4CCN(C)CC4)cc(C(F)(F)F)c3)ccc2C)ncn1,inhibition,[1],29.3%
same,inhibition,[2],2.7%
CCN1CCN(Cc2ccc(NC(=O)c3ccc(C)c(Oc4ccnc5[nH]ccc45)c3)cc2C(F)(F)F)CC1,inhibition,[3],57.7%
same,inhibition,[4],40.8%
same,inhibition,MEF,Dose-Dependent Effect
same,inhibition,[5],16.2%
same,inhibition,[6],13%
same,inhibition,[7],72.6%
same,inhibition,[8],-3%
CCN1CCN(Cc2ccc(NC(=O)c3ccc(C)c(/C=C/c4cnc5[nH]ccc5c4OC)c3)cc2C(F)(F)F)CC1,inhibition,[9],20.3%
same,residual activity,[10],100%
